Laboratory results reported in ChEMBL document CHEMBL1126990, “Design and synthesis of 18F-labeled neurotoxic analogs of MPTP” (J Med Chem, 1993).

How the values were obtained:
Type in all cases: ADME
Rattus norvegicus [1] = species on record: Rattus norvegicus; test: Maximal rate (Vmax) for oxidation by rat liver MAO (results are means of number of separate experiments, n=5)
Summary of the method: (§1)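 Rat liver MAO (crude P2 mitochondrial fraction from adult male Wistar rats, in pH 7.4 phosphate buffer) incubated with substrate at 30 μM to 5 mM; colorimetric detection of H2O2 formed. Blanks contained 0.1 mM pargyline. Vmax and Km from linear regression of Lineweaver-Burk plots; means ± SE of n separate experiments; ANOVA with post-hoc Scheffe test.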

[2] = separate experiments, n=5); summary of the method: as §1
[3] = Ratio between Vmax and Km; summary of the method: as §1
Rattus norvegicus [4] = species on record: Rattus norvegicus; test: Maximal rate (Vmax) for oxidation by rat liver MAO; summary of the method: as §1
MAO = test: Michaelis-Menten constant (Km) for oxidation by rat liver MAO; summary of the method: as §1

| SMILES | Vmax (Rattus norvegicus [1]) | Km [2] [µM] | Ratio [3] | Vmax (Rattus norvegicus [4]) | Km (MAO) [µM] |
| --- | --- | --- | --- | --- | --- |
| CN1CC=C(c2ccccc2CCl)CC1 | 231 nM hr-1 (mg of protein)-1 | 186 | 1.24 | – | – |
| CN1CC=C(c2ccccc2CO)CC1 | – | – | 0.74 | 273 nM hr-1 (mg of protein)-1 | 370 |
